Published values gathered from unrelated publications.
Lines come from different studies, so protocols differ.

CCN(CCCOc1ccc2c(Nc3cc(CC(=O)Nc4cccc(F)c4)n[nH]3)ncnc2c1)CCOP(=O)(O)O  IC50 (MB002; cell growth or viability; 7 days): 0.131 µM
CCCN(CCS(C)(=O)=O)Cc1ccc(-c2ccc3ncnc(Nc4ccc(OCc5cccc(F)c5)c(Cl)c4)c3c2)o1  EC50 (Trypanosoma brucei; parasite growth): 2 µM
CC(=O)OCCCn1c(/C=C/c2ccc(C#N)cc2)nc2ccccc2c1=O  MIC (Enterococcus faecium; microbial growth, broth dilution; NCTC7171): > 128 µg/mL
CC1CS(=O)(=O)CCN1/N=C/c1ccc([N+](=O)[O-])o1 (stereo not drawn)  IC50 (HD-MB03; cell growth or viability; 7 days): > 10 µM
CC(=O)Nc1cccc(-n2c(=O)n(C3CC3)c(=O)c3c(Nc4ccc(I)cc4F)n(C)c(=O)c(C)c32)c1  viability (Calu-6; cell growth or viability, resazurin; 50 nM, 72 h): 58.4%
O=C(O)c1cn(C2CC2)c2cc(N3CCNCC3)c(F)cc2c1=O  IC50 (Mycobacterium intracellulare; microbial growth; ATCC23068): 0.3 µg/mL
COc1ccccc1-c1cc(/C=C2\C(=O)Nc3ncc(Br)cc32)cc(Br)c1O  EC50 (Trypanosoma brucei; parasite growth): 2.51 µM
O=C(NCCO)c1cccc(-n2c(/C=C/c3ccc(F)cc3)nc3ccccc3c2=O)c1  MIC (Enterococcus faecium; microbial growth, broth dilution; NCTC7171): > 128 µg/mL
COc1cccc(-n2ncc3c(N/N=C/c4ccc(C(=O)NCCN(C)C)cc4)ncnc32)c1  EC50 (Trypanosoma brucei; parasite growth): 0.251 µM
CO[C@H]1C[C@@H]2CC[C@@H](C)[C@@](O)(O2)C(=O)C(=O)N2CCCC[C@H]2C(=O)O[C@H]([C@H](C)C[C@@H]2CC[C@@H](O)[C@H](OC)C2)CC(=O)[C@H](C)/C=C(\C)[C@@H](O)[C@@H](OC)C(=O)[C@H](C)C[C@H](C)/C=C/C=C/C=C/1C  IC50 (MB002; cell growth or viability; 7 days): 0.0065 µM
N#Cc1ccc(/C=C/c2nc3ccccc3c(=O)n2-c2cccc(C(=O)NCCO)c2)cc1  MIC (Enterococcus faecium; microbial growth, broth dilution; NCTC7171): > 128 µg/mL
Nc1ncc(-c2cccc(S(N)(=O)=O)c2)c2scc(-c3ccc(F)c(Cl)c3)c12  EC50 (Trypanosoma brucei; parasite growth): 10 µM
